Two compounds from PMC10454840 (Drug Design, Development and Therapy, 2023) can be followed below.

Data set [1] concerns PC12 cells. Description: Hoechst 33342 staining assay of PC12 cell apoptosis. To be noted: 200 μM, 48 h. The data set is classed as cell-based. The essentials: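 PC12 cells seeded at 1×10^5/well in 6-well plates and grown at 37 °C, 5% CO2 to 70–80% confluence. Test compound at 200 μM for 48 h, with a DMSO control group. Medium removed, Hoechst staining solution added for 30 min at 37 °C, cells washed three times with PBS, and nuclear morphology viewed by inverted fluorescence microscopy.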

Data set [2] has as its system cysts from E. granulosus s.s.-infected mice. As to the kind of experiment: TEM observation of cysts from treated infected mice. The data set is classed as in vivo, Kunming mice. The following applies: 50 mg/kg, oral, 28 days. The method in brief: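 Female Kunming mice, 8 weeks old, were infected intraperitoneally with 50 in vitro-derived microcysts. Infection was confirmed by B-mode ultrasound at 6 months, and mice were randomised into groups of 6. Test compound was given in 0.5% CMC-Na by daily oral gavage (0.1 mL/10 g) for 28 days against a vehicle control. Peritoneal cysts were isolated, and randomly selected cysts were examined by TEM.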

In data set [3] the test system is PC12 cells. As to the kind of experiment: MTT cytotoxicity assay in PC12 cells. The following applies: 200 μM, 48 h. The format is cell-based. The essentials:
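PC12 cells in log phase were grown in RPMI 1640 with 10% horse serum, 5% FBS and penicillin/streptomycin, then seeded at 1×10^4 per well and settled for 12 h at 37 °C, 5% CO2. Compounds were added at 6.25–200 μM final, in triplicate, with a DMSO control, for 48 h. Serum-free medium plus MTT followed for 4 h, then formazan lysate and absorbance at 570 nm. Inhibition = [1−(ODtreated−ODblank)/(ODcontrol−ODblank)]×100%.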
For orientation: Formazan colour is commonly taken as a measure of viable cells.

Data set [4] deals with E. granulosus s.s.-infected mice. Description: Drug treatment of E. granulosus s.s.-infected mice, cyst weight. The following applies: 50 mg/kg/day oral, 28 days. The data set is classed as in vivo, Kunming mice.
The nature of data set [5]: Acute toxicity study in mice. To be noted: both, Kunming, mouse, in vivo, po, single oral dose.
For another data set, the system named is E. granulosus s.s. PSCs. As to the kind of experiment: In vitro drug treatment of PSCs, viability by 1% eosin staining. The data set is classed as cell-based, Echinococcus granulosus sensu stricto. The following applies: Echinococcus granulosus, 48 h, read-out: viability of PSCs. The method in brief: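 Protoscoleces came from sheep cysts. They were washed in PBS, digested with 1% pepsin for 30 min and cultured in RPMI 1640 with 10% FBS and penicillin/streptomycin at 37 °C, 5% CO2 for 3 days, with viability above 98%. Wells held 200 PSCs. Compounds came from 20 mM DMSO stocks, at 40 μM final for screening, then 40–240 μM. The control was 1% DMSO. After 48 h, 1% eosin marked dead PSCs red. Three independent experiments, mean ± S.D.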

Take `COc1ccc2c(c1)[nH]c1c(C)nccc12` [HM, 7-methoxy-1-methyl-9H-pyrido[3,4-b] indole]: the “PC12 cell nuclei / morphology (apoptosis)” value with PC12 cells [1] is “reduced number of cells with varying morphological sizes and significantly denser granules or bright blue fluorescence”. Also, the “cyst ultrastructure (TEM)” value in data set [2] was “fewer microtriches and an unclear germinal layer structure but clear nuclei”. Moreover, in the data set on PC12 cells [3], the “PC12 cell viability inhibition” value is recorded as 87.02 ± 5.65%. In data set [4], this compound showed a cyst weight of 6.53 ± 1.56 g. Also, the LD50 (commonly the dose at which mortality reaches 50%) at 14 days in data set [5] came out at 447 mg/kg. The viability (in general, a read-out of living cells in per cent, often relative to untreated cells) at 40 µM with E. granulosus s.s. PSCs worked out at 94.7 ± 4.52%.
Regarding `CCCSc1ccc2nc(NC(=O)OC)[nH]c2c1` [ABZ, Albendazole], in data set [2], the “cyst ultrastructure (TEM)” value is “fewer microtriches and an unclear germinal layer structure but clear nuclei”. Also, the viability at 40 µM in the data set on E. granulosus s.s. PSCs was 94.8 ± 5%.
